Columns and labels:
Rattus norvegicus [1] = species: Rattus norvegicus; experiment: Score point for the selectivity versus additional effect R&T interval.; type: functional
Rattus norvegicus [2] = species: Rattus norvegicus; experiment: Score value indicates desire effect on heart rate; type: functional
Rattus norvegicus [3] = species: Rattus norvegicus; experiment: Score value indicates selectivity against the undesired effect on diastolic blood pressure; type: functional, Artery
Rattus norvegicus [4] = experiment: In vivo activity in anesthetized rat was measured as the R alpha T-interval of the rat ECG which reflects the time from ventricular excitation to recovery; type: functional, Cardiac ventricle
In short: (§1)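 Male Wistar rats (280–360 g) under urethane (1.25 g/kg ip), intubated and breathing spontaneously. Femoral arterial pressure was recorded with needle-electrode ECG, analysed every 30 s. Compound was given by continuous femoral-vein infusion at 0.1 mL/min, with concentration raised tenfold every 10 min (3 doses). ED75/ED125 is the dose giving a 25% decrease/increase from the predrug value, reported as the geometric mean of individual EDs.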

Cavia porcellus [5] = species: Cavia porcellus; experiment: In vitro activity in guinea pig atria was measured as rate of spontaneously beating right atrium (SR) which reflects the activity of the sinus node; type: functional; conditions: Cardiac atrium
In short: (§2)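 Isolated guinea pig atria in oxygenated buffer at 35 °C. Right atria beat spontaneously; left atria were paced at 2 Hz with 1 ms rectangular pulses and isometric contractions were recorded. Cumulative concentration–response curves were run with up to five concentrations. EC75/EC125 is the concentration giving a 25% decrease/increase from the predrug value, reported as the geometric mean of individual ECs.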

Rattus norvegicus [6] = experiment: In vivo activity in anesthetized rat was measured as heart rate which provides information on in vivo bradycardic activity; type: functional; in short: as §1
Rattus norvegicus [7] = species: Rattus norvegicus; experiment: Total score (SS)
[8] = Selectivity quotient (F75/SR75); # means very high (estimated); type: functional
In short: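 Isolated atria in oxygenated buffer at 35 °C. Spontaneously beating right atria gave sinus rate; left atria paced at 2 Hz with 1 ms rectangular pulses gave isometric force of contraction. Cumulative concentration-response curves used up to five concentrations. EC75 (25% decrease from predrug value) was taken as the geometric mean of individual values. Quotient is F75/SR75.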

Rattus norvegicus [9] = species: Rattus norvegicus; experiment: Selectivity quotient (R&T125/HR75)
Cavia porcellus [10] = species: Cavia porcellus; experiment: Score value indicates decrease of the sinus rate; type: functional
Cavia porcellus [11] = species: Cavia porcellus; experiment: In vitro activity in guinea pig atria as the functional refractory period (FRP), which is the shortest interval between a double stimulus causing a double contraction.; in short: as §2
Cavia porcellus [12] = species: Cavia porcellus; experiment: Score point for the selectivity versus additional effect FRP.; type: functional
Rattus norvegicus [13] = species: Rattus norvegicus; experiment: Selectivity quotient (DAP125/HR75)
Cavia porcellus [14] = species: Cavia porcellus; experiment: Selectivity quotient (FRP125/SR75); type: functional
In short: (§3)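 Atrial selectivity quotients were calculated from the guinea pig atrial EC values as F75/SR75 and FRP125/SR75.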

Cavia porcellus [15] = species: Cavia porcellus; experiment: Sum of the scores of decrease of the sinus rate and selectivity versus the decrease in force of contraction; type: functional
Cavia porcellus [16] = species: Cavia porcellus; experiment: Score value indicates selectivity versus the decrease in force of contraction; type: functional
[17] = Partition coefficient (logP); type: physicochemical; conditions: octanol/water; read-out: logP
In short: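 Lipophilicity was measured by reversed-phase HPLC. Mobile phase was methanol/0.005 M phosphate buffer pH 4 (60/40) with 0.1% SDS and 0.1 M NaClO4, at 23.0 ± 0.5 °C, with UV detection at 205 nm.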

Cavia porcellus [18] = species: Cavia porcellus; experiment: In vitro activity in guinea pig atria was measured as the peak force of contraction (F) of a stimulated left atrium; type: functional; conditions: Cardiac atrium; in short: as §2
Cavia porcellus [19] = species: Cavia porcellus; experiment: Selectivity quotient (F75/SR75); type: functional; in short: as §3
Rattus norvegicus [20] = experiment: In vivo activity in anesthetized rat was measured as the diastolic arterial pressure which provides information on the peripheral resistance of the cardiovascular system and selectivity regarding bradycardia; type: functional, Artery; in short: as §1

Row | Structure (SMILES) | Score (Rattus norvegicus [1]) | Score (Rattus norvegicus [2]) | Score (Rattus norvegicus [3]) | ED125 (Rattus norvegicus [4]) [µM/kg] | EC75 (Cavia porcellus [5]) [nM] | ED75 (Rattus norvegicus [6]) [µM/kg] | total score (SS) (Rattus norvegicus [7]) | Selectivity quotient [8] | Selectivity quotient (Rattus norvegicus [9]) | Score (Cavia porcellus [10]) | EC125 (Cavia porcellus [11]) [µM] | Score (Cavia porcellus [12]) | Selectivity quotient (Rattus norvegicus [13]) | Selectivity quotient (Cavia porcellus [14]) | Score (Cavia porcellus [15]) | Score (Cavia porcellus [16]) | logP [17] | EC75 (Cavia porcellus [18]) [nM] | Selectivity quotient (Cavia porcellus [19]) | ED125 (Rattus norvegicus [20]) [µM/kg]
1 | CC(C)N1CC2CN(C(C)C)CC(C1)C2(C)C | 4 | 1 | -3 | 18 | 10900 | 52 | -2 | # | 0.35 | 2 | 111 | 0 | 1 | 10.2 | 0 | -2 | 2.48 | – | – | –
2 | C=CCCN1CC2CN(CCC=C)CC(C1)C21CCCCC1 | 5 | 6 | -4 | 0.58 | 400 | 4.9 | 2 | – | 0.12 | 6 | 1.14 | 2 | 0.31 | 2.85 | 6 | 0 | 4.49 | 75100 | 167 | 1.5
3 | CCCC1(CCC)C2CN(C(C)C)CC1CN(C(C)C)C2 | 4 | 5 | -3 | 1.8 | 2180 | 6.4 | 2 | – | 0.28 | 5 | 0.8 | 4 | 1.72 | 0.37 | 4 | -1 | 4.51 | 39600 | 18.2 | 11
4 | CC(C)CN1CC2CN(C(C)C)CC(C1)C21CCCCC1 | 5 | 5 | -1 | 0.73 | 1000 | 5.7 | 4 | – | 0.13 | 5 | 1.54 | 3 | >7 | 1.54 | 5 | 0 | 4.29 | 35500 | 35.5 | >41
5 | CCCCN1CC2CN(CC3CCCCC3)CC(C1)C2(C)C | 5 | 5 | -1 | 0.96 | 880 | 5.7 | 4 | – | 0.17 | 6 | 0.48 | 3 | >7 | 0.55 | 5 | -1 | 4.98 | 16300 | 18.5 | >41
6 | CCCCN1CC2CN(CCCC)CC(C1)C2(CCCC)CCCC | 4 | 4 | -3 | 3.2 | 1910 | 8.7 | 1 | – | 0.37 | 5 | 1.01 | 3 | 0.58 | 0.53 | 0 | -5 | 7.03 | 2140 | 1.12 | 5.1

— ChEMBL document CHEMBL1131456, “Synthesis, pharmacological characterization, and quantitative structure-activity relationship analyses of 3,7,9,9-tetraalkylbispidines: derivatives with specific bradycardic activity” (J Med Chem, 1998)
